Experimental data taken from ChEMBL document CHEMBL4680184, “Simple amphiphilic α-hydrazido acids: Rational design, synthesis, and in vitro bioactivity profile of a novel class of potential antimicrobial compounds” (Eur J Med Chem, 2020).
≈ marks a conversion by molar mass, not a printed value. Calls of active or inactive are those of the source. No cut-off for these calls is given here.

How the values were obtained:
Enterococcus faecalis [1] = experiment: Antibacterial activity against Enterococcus faecalis ATCC 29212 assessed as inhibition of visible growth after 24 hrs by broth microdilution method; assay type: functional
Procedure, shortened: (§1)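 Compounds dissolved in sterile water at the highest achievable concentration, then serially diluted in Mueller-Hinton II broth per CLSI broth microdilution. Strains grown 6 h in BHI, diluted in MHII to 1 × 10^6 cfu/mL final. Aerobic incubation 37 °C, 24 h; tetracycline internal control; bacteria-only growth controls. MIC = lowest concentration with no visible growth; triplicate.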

Enterococcus faecium [2] = experiment: Antibacterial activity against Enterococcus faecium 135562 (35C) assessed as inhibition of visible growth after 24 hrs by broth microdilution method; assay type: functional; procedure, shortened: as §1
Staphylococcus aureus [3] = experiment: Antibacterial activity against Staphylococcus aureus ATCC 29213 assessed as inhibition of visible growth after 24 hrs by broth microdilution method; assay type: functional; procedure, shortened: as §1
Escherichia coli [4] = experiment: Antibacterial activity against Escherichia coli ATCC 25922 assessed as inhibition of visible growth after 24 hrs by broth microdilution method; assay type: functional; procedure, shortened: as §1
Pseudomonas aeruginosa [5] = experiment: Antibacterial activity against Pseudomonas aeruginosa ATCC 27853 assessed as inhibition of visible growth after 24 hrs by broth microdilution method; assay type: functional; procedure, shortened: as §1
[6] = Hemolytic activity against human erythrocytes measured after 1 hr by microplate reader based spectrophotometric analysis; assay type: ADME, cell-based, Erythrocyte
Procedure, shortened: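 Heparinized fresh human blood washed three times in PBS pH 7.4 (1000 g, 10 min), resuspended ~20 vol %. Equal volume with 1:2 serial dilutions of compound in PBS, 1 h at 37 °C; PBS and 0.2 vol % Triton X-100 controls. Supernatant diluted 1:60, A350 read. HC50 from three- or four-parameter Hill fit; mean of three replicates.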

[7] = Therapeutic index, ratio of HC50 for human erythrocytes to MIC for Staphylococcus aureus ATCC 29213; assay type: toxicity; conditions: read-out: TI
[8] = Therapeutic index, ratio of HC50 for human erythrocytes to MIC for Escherichia coli ATCC 25922; assay type: toxicity; conditions: read-out: TI
Staphylococcus aureus [9] = experiment: Antibacterial activity against linezolid-methicillin-resistant Staphylococcus aureus AOUC 0915 assessed as inhibition of visible growth after 24 hrs by broth microdilution method; assay type: functional
Procedure, shortened: (§2)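 Broth microdilution per CLSI: strains grown 6 h in BHI broth, diluted in Mueller-Hinton II broth to 1 × 10^6 cfu/mL, mixed 1:1 with serial dilutions of compound in MHII (compounds dissolved in sterile water); aerobic incubation 37 °C, 24 h. MIC = lowest concentration with no visible growth. Tetracycline internal control; triplicate.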

Escherichia coli [10] = experiment: Antibacterial activity against gentamicin-colistin-resistant Escherichia coli 288328 assessed as inhibition of visible growth after 24 hrs by broth microdilution method; assay type: functional; procedure, shortened: as §2
[11] = Therapeutic index, ratio of HC50 for human erythrocytes to MIC for linezolid-methicillin-resistant Staphylococcus aureus AOUC 0915; assay type: toxicity
Procedure, shortened: (§3)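 TI = HC50/MIC. HC50: washed heparinized human erythrocytes (~20 vol % in PBS pH 7.4) mixed 1:1 with 1:2 serial compound dilutions in PBS, 1 h at 37 °C; supernatant A350 read; PBS and 0.2 vol % Triton X-100 as 0 and 100% lysis; HC50 by Hill logistic regression, mean of three replicates.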

[12] = Therapeutic index, ratio of HC50 for human erythrocytes to MIC for gentamycin-colistin-resistant Escherichia coli 288328; assay type: toxicity; procedure, shortened: as §3
Cell membrane [13] = experiment: Induction of outer membrane permeabilization in Escherichia coli ATCC 25922 assessed as increase in fluorescence intensity at 8 ug/ml measured every 1 sec for 10 mins by NPN-probe based assay; assay type: subcellular; conditions: dose 8.0 µg/ml, in the assay text read “every 0.1 sec” for “every 1 sec”
Procedure, shortened: (§4)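 Midlog E. coli (6 h growth, 10^8 cells/mL) washed, resuspended in PBS pH 7.2, held at 4 °C, used within 3 h; equilibrated 15 min at 25 °C. NPN 1 µM working plus compound 8 µg/mL working. Fluorescence ex 350/em 420 nm, read every 0.1 s for 10 min; rate constant from exponential rise-to-maximum fit; probe-only, buffer controls.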

Cell membrane [14] = experiment: Induction of outer membrane permeabilization in gentamycin-colistin resistant Escherichia coli 288328 assessed as increase in fluorescence intensity at 8 ug/ml measured every 1 sec for 10 mins by NPN-probe based assay; assay type: subcellular; conditions: dose 8.0 µg/ml, in the assay text read “every 0.1 sec” for “every 1 sec”; procedure, shortened: as §4
Cell membrane [15] = experiment: Induction of inner membrane permeabilization in Escherichia coli ATCC 25922 assessed as increase in fluorescence intensity at 8 ug/ml measured every 1 sec for 10 mins by PI-probe based assay; assay type: subcellular; conditions: dose 8.0 µg/ml, in the assay text read “every 0.1 sec” for “every 1 sec”
Procedure, shortened: (§5)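 Same washed midlog E. coli suspension (PBS pH 7.2, 10^8 cells/mL, 25 °C after 15 min equilibration). Propidium iodide 15 µM working with compound at 8 µg/mL working. Fluorescence ex 535/em 617 nm every 0.1 s over 10 min; rate constant from exponential rise-to-maximum fit; controls without cells or compound.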

Cell membrane [16] = experiment: Induction of inner membrane permeabilization in gentamycin-colistin resistant Escherichia coli 288328 assessed as increase in fluorescence intensity at 8 ug/ml measured every 1 sec for 10 mins by PI-probe based assay; assay type: subcellular; conditions: dose 8.0 µg/ml, in the assay text read “every 0.1 sec” for “every 1 sec”; procedure, shortened: as §5
Cell membrane [17] = experiment: Induction of outer membrane permeabilization in Escherichia coli ATCC 25922 assessed as rate constant by measuring NPN uptake at 8 ug/ml measured every 1 sec for 10 mins; assay type: subcellular; conditions: dose 8.0 µg/ml, in the assay text read “every 0.1 sec” for “every 1 sec”; procedure, shortened: as §4
Cell membrane [18] = experiment: Induction of outer membrane permeabilization in gentamycin-colistin resistant Escherichia coli 288328 assessed as rate constant by measuring NPN uptake at 8 ug/ml […]; conditions: dose 8.0 µg/ml
Cell membrane [19] = experiment: Induction of inner membrane permeabilization in Escherichia coli ATCC 25922 assessed as rate constant by measuring PI uptake at 8 ug/ml […]; conditions: dose 8.0 µg/ml
Cell membrane [20] = experiment: Induction of inner membrane permeabilization in gentamycin-colistin resistant Escherichia coli 288328 assessed as rate constant by measuring PI uptake at 8 ug/ml […]; conditions: dose 8.0 µg/ml
Staphylococcus aureus [21] = experiment: Antibacterial activity against Staphylococcus aureus ATCC 29213 after preincubated with plasma for 6 hrs by broth microdilution method; assay type: functional, organism-based
[22] = Retention time of the compound by RP-HPLC analysis; assay type: physicochemical
Procedure, shortened: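 RP-HPLC on C18 column (5 µm, 200 × 4.6 mm), 0.5 mL/min; hydrochlorides at 0.5–1 mg/mL in water:2-propanol 70:30, gradient to 10:90 over 40 min, then 20 min at 10:90. Adjusted retention time = instrumental retention time minus hold-up time.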

[23] = Chemical stability of the compound in pH 7.4 phosphate buffered saline at 1 ug/ml assessed as compound degradation after 8 weeks; assay type: physicochemical; conditions: buffer, pH 7.4, 1344 h, at 1 µg/mL
[24] = Chemical stability of the compound in pH 1.5 hydrochloride solution at 1 ug/ml assessed as compound degradation after 8 weeks; assay type: physicochemical; conditions: buffer, pH 1.5, 1344 h, at 1 µg/mL
[25] = Chemical stability of the compound in hydrochloride water at 1 ug/ml assessed as compound degradation after 8 weeks; assay type: physicochemical; conditions: buffer, 1344 h, at 1 µg/mL
Enterococcus faecium [26] = experiment: Antibacterial activity against Enterococcus faecium ATCC 135562 by broth microdilution method; assay type: functional; procedure, shortened: as §1
Staphylococcus aureus [27] = experiment: Antibacterial activity against Staphylococcus aureus ATCC 29213 by broth microdilution method; assay type: functional; procedure, shortened: as §1
Escherichia coli [28] = experiment: Antibacterial activity against Escherichia coli ATCC 25922 by broth microdilution method
Enterococcus faecalis [29] = experiment: Antibacterial activity against Enterococcus faecalis ATCC 29212; assay type: functional; procedure, shortened: as §1
Staphylococcus aureus [30] = experiment: Antibacterial activity against Staphylococcus aureus ATCC 29213; assay type: functional; procedure, shortened: as §2
Escherichia coli [31] = experiment: Antibacterial activity against Escherichia coli ATCC 25922; assay type: functional; procedure, shortened: as §2
Pseudomonas aeruginosa [32] = experiment: microbe, parasite or virus in culture; conditions: ATCC 27853

Row | Molecule | MIC (Enterococcus faecalis [1]) | MIC (Enterococcus faecium [2]) | MIC (Staphylococcus aureus [3]) | MIC (Escherichia coli [4]) | MIC (Pseudomonas aeruginosa [5]) | HC50 at 1 h [6] | selectivity ratio [7] | selectivity ratio [8] | MIC (Staphylococcus aureus [9]) | MIC (Escherichia coli [10]) | selectivity ratio [11] | selectivity ratio [12] | Activity (Staphylococcus aureus [21]) | Retention_time [22] | also measured
1 | CCCCCCCCCCCCNC(=O)CN(NC(=O)C(C)(C)C)C(=O)CN.Cl | 8 µg/mL | 8 µg/mL | 4 µg/mL | 8 µg/mL | 16 µg/mL | 394 µg/mL | 99 | 49 | 4 µg/mL | 8 µg/mL | 99 | 49 | Active | 19.8 min | Activity (Cell membrane [13]): Active; Activity (Cell membrane [14]): Active; Activity (Cell membrane [15]): Active; Activity (Cell membrane [16]): Active; Activity (Cell membrane [17]): 0.25 min⁻¹; Activity (Cell membrane [18]): 0.31 min⁻¹; Activity (Cell membrane [19]): 0.22 min⁻¹; Activity (Cell membrane [20]): 0.24 min⁻¹
2 | CCCCCCCCNC(=O)CN(NC(=O)CCCCCCC)C(=O)CN.Cl | 32 µg/mL | 16 µg/mL | 16 µg/mL | 16 µg/mL | 32 µg/mL | 131 µg/mL | 8.2 | 8.2 | – | – | – | – | Active | 17.8 min | Stabilty [23]: Stable; Stabilty [24]: Stable; Stabilty [25]: Stable
3 | CCCCCCCCCCCCNC(=O)CN(NC(=O)c1ccccc1)C(=O)CN.Cl | 4 µg/mL | 4 µg/mL | 4 µg/mL | 4 µg/mL | 64 µg/mL | 195 µg/mL | 49 | 49 | 4 µg/mL | 4 µg/mL | 49 | 49 | Active | 19.7 min | –
4 | H-GIGKFLKKAKKFGKAFVKILKK-NH2 [PEXIGANAN] | – | – | – | – | – | – | – | – | – | – | – | – | – | – | MIC (Enterococcus faecium [26]): 64 µg/mL; MIC (Staphylococcus aureus [27]): 8 µg/mL; MIC (Escherichia coli [28]): 16 µg/mL
5 | CN(C)[C@@H]1C(O)=C(C(N)=O)C(=O)[C@@]2(O)C(O)=C3C(=O)c4c(O)cccc4[C@@](C)(O)[C@H]3C[C@@H]12 [TETRACYCLINE] | – | – | – | – | – | – | – | – | – | – | – | – | – | – | MIC (Enterococcus faecalis [29]): 8 µg/mL (≈ 18 µM); MIC (Staphylococcus aureus [30]): 0.12 µg/mL (≈ 0.27 µM); MIC (Escherichia coli [31]): 0.5 µg/mL (≈ 1.13 µM); MIC (Pseudomonas aeruginosa [32]): 8 µg/mL (≈ 18 µM)
